Results: ChEMBL document CHEMBL4513216, “Probing the Open Global Health Chemical Diversity Library for Multistage-Active Starting Points for Next-Generation Antimalarials” (ACS Infect Dis, 2020)

Test: Toxicity liver stage against HepG2, at 10uM
Assay type: cell-based
Set-up: test concentration 10 uM, cell line HepG2-A16-CD81EGFP
Conditions: human, HepG2-A16-CD81EGFP cells; read-out: INHIBITION
Summary of the method: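 Uninfected HepG2-A16-CD81EGFP cells, 3 × 10^3 per well, 1536-well, plated on prespotted compound at 10 μM final, parasite-free screening media added to match infected plates; puromycin 10 μM positive, DMSO 0.5% negative; run in parallel with 48 h PbLuc assay at 37 °C, 5% CO2; viability by CellTiter-Glo luminescence, normalized to controls.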

| Compound | cytotoxicity at 10 µM [%] |
| --- | --- |
| NS(=O)(=O)c1cccnc1Nc1c(Cl)cccc1Cl | -11.8 |
| CC(=O)N1CCC(N2CC[C@H](c3nc4cc(C)ccc4o3)C2)CC1 | 2.84 |
| COCCOc1ccc(-c2noc([C@@H]3CCCN3)n2)cn1 | -4.34 |
| CN(C)c1ccc(-c2noc([C@@H]3CCCN3)n2)cn1 | 1.73 |
| Cc1ccccc1CN1C[C@@H]2OCC(=O)N(CC(N)=O)[C@@H]2C1 | -4.87 |
| Cc1ccc(N2C(=O)N[C@@H]3CCN(C(=O)C4CCCC4)[C@@H]3C2=O)cc1 | 0.199 |
| Cc1cc(Cl)ccc1-n1ncc(C(=O)NCC2COC(C)(C)O2)c1N (stereo not given) | -2.25 |
| O=c1n(Cc2ccccc2F)nc2ncccn12 | -4.49 |
| CC(=O)Nc1ccc(SCCCC(=O)NCC2CCCO2)nn1 (stereo not given) | -8.67 |
| Cc1nc(NC(=O)c2c3c(nn2C2CCS(=O)(=O)C2)CCC3)sc1C (stereo not given) | -4.57 |
| O=C(Nc1c(F)cccc1F)N1CC(c2nc(C3CC3)no2)C1 | -1.65 |
| c1coc(CN2CCC3(CC2)CC(N2CCCC2)CO3)c1 (stereo not given) | -11.9 |
| O=S(=O)(c1cccc(Cl)c1)N1C[C@@H]2CCN[C@@H]2C1 | -0.331 |
| CN(C)C(=O)N1CCN(c2ccc3ccc(C(=O)NC4CC4)cn23)CC1 | 6.53 |
| CN(C)C(=O)N1CC[C@@H](O)[C@@H]1Cc1ccccc1 | 3.14 |
| O=C(Nc1ccccc1)C1CN(C(=O)c2cccs2)CC12CCOCC2 (stereo not given) | -2.13 |
| COCCNc1nc(NCCc2ccccc2)nc2nccnc12 | 9.97 |
| O=C(NCC(O)c1cccs1)c1cccc(Cl)c1 (stereo not given) | -17.8 |
| Cc1cnc2n(c1=O)CC(C(=O)NC1CC1)CS2 (stereo not given) | -18.3 |
| Cn1cccc1C(=O)N1CCc2ncc(Cn3cccn3)n2CC1 | -5.2 |
| Cc1nn(C)c(C)c1NC(=O)CCn1ncc2ccc(Cl)cc21 | 7.38 |
| CC(C)NC(=O)c1n[nH]c(-n2cnnc2)n1 | 1.08 |

| Compound | cytotoxicity at 10 µM [%] |
| --- | --- |
| Cc1nc(C)c(C(=O)N2CCc3nnc(C4CCCN4C)n3CC2)s1 (stereo not given) | -4.34 |
| O=C(c1ccncc1F)N1CCOC(c2cccc(O)c2)C1 (stereo not given) | -4.97 |
| COc1ccc(C)cc1C1(CNc2cn[nH]c(=O)c2Cl)CCOCC1 | -6.65 |
| COCCS(=O)(=O)NC(C)c1cccc(-n2cccn2)c1 (stereo not given) | 3.36 |
| CCC(NC(=O)c1ccc(OC)nn1)c1nc(C(F)(F)F)cs1 (stereo not given) | -3.41 |
| COCC(O)CNc1cncc(Br)c1 (stereo not given) | -2.52 |
| O=C(c1ccc[nH]1)N1CCN(C(c2ccccc2)C(F)(F)F)CC1 (stereo not given) | 8.3 |
| COc1ccc(C(=O)NC2COc3ccccc3C2)cc1OCC(=O)O (stereo not given) | -2.18 |
| Cc1nc(CN(C)C(=O)Nc2cccc(COC(C)C)c2)no1 | 8.45 |
| CC(C(=O)N1CCCCC1)N1CCN(c2ncc(Cl)cn2)CC1 (stereo not given) | -4.79 |
| O=C(NCc1ccc(Br)cc1)C1(O)CCSCC1 | -3.59 |
| Clc1cccc(C(CNc2ncccn2)N2CCOCC2)c1 (stereo not given) | 4.55 |
| Cc1nn(C)c(C)c1C(C)NCc1ccsc1 (stereo not given) | 5.42 |
| O=C(c1ccc(SC(F)(F)F)cc1)N1CCOCC1c1ncon1 (stereo not given) | -0.449 |
| CCOC(=O)C1CCN(C(=O)CN2CCCC2c2cc(C)no2)CC1 (stereo not given) | 8.32 |
| N#Cc1ccc(CN2CCCN(C(=O)CCn3cncn3)CC2)cc1 | -12.7 |
| CC(=O)CC(C)(C)NC(=O)CCN(C)Cc1ccc(Cl)s1 | 7.35 |
| Cc1noc(CN2CCN(CCO)CC2)n1 | 2.17 |
| O=C1CN(c2ccc(CNC(=O)c3cccnc3O)cc2F)CCN1 | 5.04 |
| CC1Cc2ccccc2N1Cc1occc1C(=O)O (stereo not given) | 0.995 |
| CN(Cc1ccco1)C(=O)C1=NN(C)C(=O)CC1 | -144 |
| CCc1nn(C)c(CC)c1CNC(=O)Nc1cccc([S+](C)[O-])c1 (stereo not given) | -1.01 |

| Compound | cytotoxicity at 10 µM [%] |
| --- | --- |
| O=C(CCn1cncn1)Nc1ccc(F)cc1OCC1CC1 | -2.58 |
| CCN(CC)c1ccc(C(=O)NCC2(C(N)=O)CCOCC2)cn1 | 2.99 |
| CSc1ncccc1C(=O)NCC(c1ccco1)N(C)C (stereo not given) | 2.57 |
| Cc1ccc(NC(=O)CNc2ccn(CC(N)=O)n2)c(Cl)c1 | 4.44 |
| Cc1cc(NC(=O)N(C)C2CCN(c3ccccc3F)C2=O)n(C)n1 (stereo not given) | -7.52 |
| CSCCC(NC(N)=O)C(=O)NCc1c(C)nn(-c2ccccc2)c1C (stereo not given) | 8.15 |
| O=C(NCC1CCCCO1)c1ccc(-c2ccco2)[nH]c1=O (stereo not given) | -3.06 |
| N#Cc1c(F)cccc1NCCCOCC1CCOC1 (stereo not given) | -2.64 |
| CN(CC(F)(F)F)C(=O)CNC(=O)Cc1cccc(O)c1 | 5.37 |
| Cc1cccn2c(=O)cc(CN3CCCCC3Cn3cncn3)nc12 (stereo not given) | 10.7 |
| OC[C@@H]1CCCN1c1nccc(-c2c[nH]nc2-c2ccncc2)n1 | -4.28 |
| CN1CCC(Cc2nc(-c3cnccn3)n(Cc3ccccc3)n2)CC1 | 1.21 |
| COCCCN1CC2(CCN(C(=O)c3ccc(=O)n(C)c3)CC2)CC1=O | -9.69 |
| CCN(C)C(=O)[C@H]1C[C@@](CC(C)C)(C(=O)OC)N(C)[C@H]1c1cccnc1 | 0.779 |
| CN(Cc1cc(-c2ccccc2)no1)C(=O)CNS(C)(=O)=O | 0.0288 |
| Cc1nn(C)c(C)c1CCC(=O)N1CCN(CCn2cncn2)CC1 | 2.33 |
| Cc1cc(-c2cnn(C)c2)ccc1OCC(N)=O | 2.74 |
| OC1(CNCCc2csc(-c3ccncc3)n2)CCCNC1 (stereo not given) | -13.2 |
| CN(CC(O)CO)C(=O)c1coc(COc2cccc(F)c2)n1 (stereo not given) | -149 |
| COc1ccc2c(C)c(C(=O)NCC3CN(S(C)(=O)=O)CCO3)oc2c1 (stereo not given) | 9.52 |
| Cc1nc2c(c(N3CCC(O)(CN4CCCC4)CC3)n1)CCNCC2 | -3.39 |
| CCC(C)N(Cc1cnc(OC)nc1)Cc1ccsc1 (stereo not given) | 1.71 |

| Compound | cytotoxicity at 10 µM [%] |
| --- | --- |
| CCNC(=O)[C@@H]1C[C@@H](NC(=O)c2ccc(C#N)cc2)CN1CCCSC | -123 |
| O=C(COc1ccccc1N1CCCC1)N1CCN[C@H]2CS(=O)(=O)C[C@H]21 | -0.687 |
| CCN(CCn1cccn1)Cc1nc(-c2ccc(C)o2)oc1C | -4.7 |
| Cc1cccc(C)c1NC(=O)NCC1CCCN(C2CCOCC2)C1 (stereo not given) | -5.95 |
| Cc1ccc(-c2cc(C(=O)N(C)Cc3noc4c3CCCC4)[nH]n2)s1 | -1.03 |
| CCOC(=O)N1CCC(NC(C)Cc2cc(C)n[nH]2)CC1 (stereo not given) | -2.65 |
| Cc1cc(C)n(-c2ccc(NCCNS(=O)(=O)c3ccccc3)nn2)n1 | -0.771 |
| COc1ccc(NC(=O)c2cc3c([nH]c2=O)CCCC3=O)c(OC)c1 | -0.0455 |
| Cc1ncsc1CCC(=O)NC1CCN(c2ccc(Cl)nn2)CC1 | -2.5 |
| CC(C)C(=O)NCC(=O)N(C)C1CCCN(C2Cc3ccccc3C2)C1 (stereo not given) | -7.79 |
| CCOc1ccc(-c2ccnc(CC)n2)cc1C(=O)O | -11.1 |
| CC(=O)N1CCN(Cc2coc(-c3cccc(F)c3)n2)CC1 | -3.78 |
| Cc1cc(CN(C)C2CCCN(Cc3noc(C)n3)C2)no1 (stereo not given) | 1.46 |
| Cc1cnn(CCNCc2ccccc2F)c1 | -9.54 |
| Cc1cnn(CC2CCCN2C(=O)c2ccc(OCC3CC3)nc2)c1 (stereo not given) | -9.86 |
| CN(CC1COc2ccccc2O1)C(=O)NCCCn1cccn1 (stereo not given) | -7.27 |
| Fc1cccc(-c2nc(CN3CCCC3Cn3cccn3)co2)c1 (stereo not given) | -11 |
| COc1cccc(CNc2cc(N3CCCC3CO)ncn2)n1 (stereo not given) | -12.5 |
| COc1nc(C)ccc1CNc1cc(N2CCCC2CO)ncn1 (stereo not given) | -8.02 |
| CCc1[nH]ncc1C(=O)N1CCCC(n2nc(C)cc2C)C1 (stereo not given) | -15.6 |
| NS(=O)(=O)c1cccc(CNc2nccc(C(F)(F)F)n2)c1 | -11.1 |
| COc1ccccc1C1(C(=O)N2CCCC(c3cc(C)[nH]n3)C2)CC1 (stereo not given) | -16.7 |

| Compound | cytotoxicity at 10 µM [%] |
| --- | --- |
| CS(=O)(=O)NCC1CCCN(C(=O)c2ccco2)C1 (stereo not given) | -19.3 |
| COc1cccc(CN2CCCC2c2c(C)nn(C)c2C)c1 (stereo not given) | -2.35 |
| Cc1nnc(C2Cc3ccccc3CN2Cc2ncc(C(C)(C)C)o2)o1 (stereo not given) | 10 |
| COc1ccccc1CC1CCCN(CC(=O)N2CCOCC2)C1 (stereo not given) | 7.87 |
| CC1CCN(CCCNS(=O)(=O)c2cccc(F)c2)CC1 | -12.3 |
| O=C(CC1CCC2(CC1)CCN(Cc1ccncc1)CC2)N1CCCC1 | 6.72 |
| O=C(NCc1cncc2c1CCN(Cc1ccc(F)cc1)C2)C1CC1 | -3.26 |
| Cc1cccc(CN2CC[C@H]3[C@@H]2CC(=O)N3CC2CC2)n1 | -4.25 |
| Cn1cc(C(=O)N[C@@H]2CN(CC3CCOCC3)[C@@H]3CCCO[C@@H]32)cn1 | 6.64 |
| Cc1ccc(C(=O)N2CCC3(CCN(c4ccsc4)C3=O)C2)cn1 (stereo not given) | -127 |
| Cn1cccc1C(=O)N1CCCC2(CCN(CCN3CCCC3)C2=O)C1 (stereo not given) | -10.8 |
| COC(=O)CN1CC(c2nc(Cc3ccccc3)no2)C1 | -22.9 |
| Cc1ccc(CN2Cc3nnn(C)c3C(COCC3CC3)C2)o1 (stereo not given) | -4.7 |
| Cc1cccc(CN2C(=O)C[C@H]3[C@@H]2CCN3CC2CC2)n1 | 6.59 |
| CN1[C@H](CN2CCCC2)C[C@@H]2CN(Cc3ccoc3)CC[C@@H]21 | -160 |
| CS(=O)(=O)c1cccc(C(N)c2ccc(F)c(F)c2)c1 (stereo not given) | 6.62 |
| O=C(NCc1cccnc1)N1CCc2ncnc(C3CC3)c2CC1 | -144 |
| CCn1ncc2c1C(COCC1CC1)CN(c1ccncn1)C2 (stereo not given) | 2.74 |
| O=C1C[C@@H]2[C@H](CCN2Cc2ccccn2)N1Cc1ccncc1 | 4.53 |
| CC(C)c1ccccc1NC(=O)N1C[C@H]2CC[C@@H](C1)N(C)C2=O | -3 |
| O=C(c1cc(C2CCCCC2)no1)N1C[C@H]2CC(O)C[C@H]2C1 (stereo not given in full) | -3.89 |
| O=c1[nH]c2cn(-c3cccc(Cl)c3)c(=O)n2[nH]1 | 1.35 |
